Data on eleven compounds can be found in ChEMBL document CHEMBL4834495, “A Green-Absorbing, Red-Fluorescent Phenalenone-Based Photosensitizer as a Theranostic Agent for Photodynamic Therapy” (ACS Med Chem Lett, 2021).

For data set [1], the system named is PANC-1. Nature of the data set: Antitumor activity against human PANC-1 cell 3D spheroids assessed as changes in spheroid morphology and density incubated for 3 hrs followed by irradiation with 525 nm green lamp light for 15 mins and measured after 27 hrs by ReadyProbes Blue/Green reagent based cell viability imaging analysis. To be noted: dose 0.063-1.5 µM, time 1815.0 min. Format: functional. An outline of the steps:
(§1)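 PANC-1 spheroids incubated 3 h with compound (0–1.5 μM), then either kept dark or irradiated 15 min with a green-filtered lamp (emission max 525 nm, 16.61 J/cm2). Diameter and morphology were assessed from bright-field images. Viability was imaged at 10× with the ReadyProbes Blue/Green kit: Hoechst 33342 stains all nuclei blue, and a green nuclear dye stains dead cells.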

Data set [2] has as its system PANC-1. Nature of the data set: Dark toxicity against human PANC-1 cells assessed as reduction in cell viability incubated for 24 hrs by MTT assay. Format: functional, cell-based. To be noted: PANC-1, 24 h. An outline of the steps: (§2)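 PANC-1 cells were treated with compound (0–2 μM), then either kept dark or irradiated 15 min under a green-filtered lamp (emission max 525 nm, 16.61 J/cm2). Cells were then cultured 24 h in the dark, and viability was read by standard MTT assay. Data are mean ± SD, n = 9; IC50 was taken from the dose–response.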
(In general: Tetrazolium assays rely on reduction of a dye to a coloured formazan, in cell work by metabolically active cells.)

The subject of data set [3] is PANC-1. The data set can be described thus: Antitumor activity against human PANC-1 cell 3D spheroids assessed as spheroid cell death at 0.063 to 1.5 uM incubated for 3 hrs under dark conditions by Hoechst33342 staining based analysis. In kind it is functional. The following applies: dose 0.063-1.5 µM. An outline of the steps:
as §1

Data set [4] relates to PANC-1. The data set can be described thus: Antitumor activity against human PANC-1 cell 3D spheroids assessed as spheroid cell death at 0.38 to 1.5 uM incubated for 3 hrs followed by irradiation with 525 nm green lamp light for 15 mins and measured after 27 hrs by Hoechst33342 nuclear staining based analysis. The following applies: dose 0.38-1.5 µM, time 1815.0 min. In kind it is functional. In outline: as §1

Data set [5] concerns PANC-1. Nature of the data set: Antitumor activity against human PANC-1 cell 3D spheroids assessed as spheroid diameter at 0.063 to 1.5 uM incubated for 3 hrs under dark conditions by ReadyProbes Blue/Green reagent based cell viability imaging analysis. To be noted: dose 0.063-1.5 µM. Format: functional. In outline: as §1
Data set [6] in a line: Solubility of the compound in PBS containing 1% DMSO assessed as aggregate formation by measuring reduction in fluorescence intensity at 2 uM at pH 7.4 by fluorescence analysis. In kind it is physicochemical. The following applies: buffer, pH 7.4, 2 µM.
Data set [7] can be described thus: Emission property of the compound in DMSO assessed as maximum emission wavelength. In kind it is physicochemical.
The nature of data set [8]: Solubility of the compound in Opti-MEM medium assessed as aggregate formation by measuring reduction in fluorescence intensity at 9 uM by fluorescence analysis. In kind it is physicochemical.
Data set [9] has as its system PANC-1. The data set can be described thus: Antitumor activity against human PANC-1 cell 3D spheroids assessed as total spheroid breakage at 0.063 to 1.5 uM incubated for 3 hrs under dark conditions by ReadyProbes Blue/Green reagent based cell viability imaging analysis. To be noted: dose 0.063-1.5 µM. In kind it is functional. An outline of the steps:
as §1

Data set [10] relates to PANC-1. The data set can be described thus: Antitumor activity against human PANC-1 cell 3D spheroids assessed as reduction in spheroid diameter at 0.063 to 1.5 uM incubated for 3 hrs followed by irradiation with 525 nm green lamp light for 15 mins and measured after 27 hrs by ReadyProbes Blue/Green reagent based cell viability imaging analysis. In kind it is functional. The following applies: dose 0.063-1.5 µM, time 1815.0 min. An outline of the steps: as §1

In data set [11] the test system is PANC-1. Nature of the data set: Induction of apoptosis in human PANC-1 cells at 0.5 uM incubated for 3 hrs followed by incubation under dark conditions for 30 mins by Annexin V-FITC/PI staining based flow cytometric analysis. In kind it is functional, cell-based. To be noted: time 210.0 min.
The nature of data set [12]: Absorption property of the compound in PBS assessed as molar extinction coefficient in presence of BSA by absorbance based analysis. In kind it is physicochemical. To be noted: buffer.
A short description of data set [13]: Absorption property of the compound in DMSO assessed as maximum absorption wavelength at pH 7.4 by UV-visible spectrophotometric method. Format: physicochemical.
The test system of data set [14] is PANC-1. Nature of the data set: Induction of ROS production in human PANC-1 cells assessed as increase in green fluorescence intensity at 2 uM incubated for 3 hrs followed by irradiation with 530 nm LED light for 10 mins by DCFH2-DA staining based fluorescence microscopy. Format: functional, cell-based. To be noted: time 190.0 min. An outline of the steps:
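PANC-1 cells in reduced-serum Opti-MEM received compound from a DMSO stock (2 μM final) for 3 h, plus the ROS sensor DCFH2-DA. Cells were irradiated at 530 nm for 10 min (11.14 J/cm2). Green DCF fluorescence was imaged by fluorescence microscopy and compared with non-irradiated cells and with single-agent irradiated controls.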

A short description of data set [15]: Absorption property of the compound in PBS containing 1% DMSO assessed as maximum absorption wavelength at pH 7.4 by UV-visible spectrophotometric method. Format: physicochemical. To be noted: buffer.
Data set [16] can be described thus: Photostability of the compound in PBS assessed as absorbance at 546 nm at 2 uM measured upon irradiation with 530 nm LED light in presence of BSA by absorbance based analysis. In kind it is physicochemical. The following applies: buffer.
Data set [17] in a line: Fluorescence property of the compound in DMSO assessed as quantum yield. Format: physicochemical.
A short description of data set [18]: Solubility of the compound in DMEM medium assessed as aggregate formation by measuring reduction in fluorescence intensity at 9 uM by fluorescence analysis. Format: physicochemical.
Data set [19] is described as follows: Induction of singlet oxygen generation in DMSO assessed as singlet oxygen quantum yield at pH 7.4 irradiated with 530 nm LED light by ABDA sensor based UV-Vis spectrometer analysis. In kind it is functional.
Data set [20] in a line: Solubility of the compound in PBS containing 1% DMSO assessed as aggregate formation by measuring reduction in singlet oxygen formation irradiated with 530 nm LED light by ABDA sensor based UV-Vis spectrometer analysis. In kind it is physicochemical. To be noted: buffer.
Data set [21] deals with PANC-1. Nature of the data set: Phototoxicity against human PANC-1 cells assessed as reduction in cell viability incubated for 3 hrs followed by 525 nm green-light irradiation for 15 mins and measured after overnight incubation by MTT assay. Format: functional, cell-based. In outline: as §2
Data set [22] has as its system PANC-1. Nature of the data set: Induction of apoptosis in human PANC-1 cells at 0.5 uM incubated for 3 hrs followed by irradiation with 525 nm green lamp light for 15 mins and measured after 24 hrs by Annexin V-FITC/PI staining based fluorescence microscopy. To be noted: time 1635.0 min.
Data set [23] deals with PANC-1. The data set can be described thus: Antitumor activity against human PANC-1 cell 3D spheroids assessed as total spheroid breakage at 1.5 uM incubated for 3 hrs followed by irradiation with 525 nm green lamp light for 15 mins and measured after 27 hrs by ReadyProbes Blue/Green reagent based cell viability imaging analysis. In kind it is functional. To be noted: time 1815.0 min. An outline of the steps: as §1

A short description of data set [24]: Induction of singlet oxygen generation in PBS assessed as singlet oxygen quantum yield at pH 7.4 irradiated with 415 nm LED light by ABDA sensor based UV-Vis spectrometer analysis. Format: functional.
Data set [25] is described as follows: Induction of singlet oxygen generation in PBS assessed as singlet oxygen quantum yield at pH 7.4 irradiated with 490 nm LED light by ABDA sensor based UV-Vis spectrometer analysis. Format: functional.
Data set [26] in a line: Absorption property of the compound in PBS assessed as molar extinction coefficient by absorbance based analysis. Format: physicochemical. To be noted: buffer.

Structures are written as SMILES. Calls of active or inactive are those of the source. No cut-off for these calls is given here.

For orientation: IC50 means the concentration that gives 50% inhibition. Consider `Nc1c(Br)cc2c3c(cccc13)C(=O)C(Br)=C2`, for which the Activity result is “Dose-Dependent Effect” with PANC-1 [1]; 602 nm in [7]; 12695 M⁻¹ cm⁻¹ in data set [12]; 525 nm in data set [13]; 546 nm in [15]; 0.29 in data set [17]. The Activity in data set [19] is 0.47; in the data set with PANC-1 [21], “Dose-Dependent Effect”. The IC50 in the data set on PANC-1 [2] was over 2000 nM; in the data set with PANC-1 [21] (PANC-1, light or radiation study), 166 nM. In addition, the result with PANC-1 [3], in the data set on PANC-1 [5], with PANC-1 [9] and in the data set with PANC-1 [11] was inactive. For the same compound, the outcome with PANC-1 [4], with PANC-1 [10], with PANC-1 [14], in the data set on PANC-1 [22] and with PANC-1 [23] was Active. Besides, the solubility result in data set [6], in data set [8], in data set [18] and in [20] was “Insoluble” throughout. Also, in data set [16], the Stabilty result is listed as “Stable”.

As for `COc1ccc2cccc3c2c1C(=O)C=C3`, the figures for the Activity in data set [24] and in data set [15] were 0.68 and 418 nm, respectively.

Turning to `Nc1cc2c3c(cccc3c1)C(=O)C=C2`, the Activity is 0.18 in data set [24] and 457 nm in data set [15].

On to `COc1ccc2cccc3c2c1C(=O)C(Br)=C3`, for which the Activity in data set [24] came to 0.89; in [15] it was 427 nm.

For the compound `CCN(CC)c1ccc2c(-c3ccccc3C(=O)O)c3ccc(=[N+](CC)CC)cc-3oc2c1.[Cl-]` [RHODAMINE], in data set [17], the Activity was 0.5.

As to `O=C1OC2(c3ccccc31)c1cc(Br)c(O)c(Br)c1Oc1c2cc(Br)c(O)c1Br`, the Activity in data set [25] was 0.57.

For `Nc1cc2c3c(c(O)ccc3c1)C(=O)C=C2`, the Activity in data set [25] is under 0.01; in data set [15], 485 nm.

Consider `Nc1ccc2c3c(cccc13)C(=O)C=C2`, for which the Activity in data set [26] was 12736 M⁻¹ cm⁻¹; in [7] it was 597 nm; in [13] it was 518 nm; in [15] it was 548 nm; in data set [17] it was 0.26; in data set [19], under 0.01.

For `O=C1C=Cc2cccc3ccc(O)c1c23`, the values for the Activity in [24] and in data set [15] were 0.96 and 439 nm, respectively.

Consider `Nc1cc2c3c(cccc3c1Br)C(=O)C=C2`, for which the Activity in data set [24] is 0.1; in data set [15], 458 nm.

As to `O=C1C=Cc2cccc3cccc1c23` [PERINAPHTHENONE], the Activity in data set [26] came to 10000 M⁻¹ cm⁻¹; in data set [24] it was 1.
